HSF-1 act = increases HSF-1 driven luciferase reporter signal | NIH3T3-HGL HSF-1 luciferase reporter, MG132, 8 h; 100% = twice DMSO control signal | activation, % at 9 µM | 300,000 compounds, 1.7% hits | AID 504408;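 active = mean replicate activation of at least 50% with a set share of replicates each reaching 50%; inconclusive = only one of those two conditions met; inactive = mean below 50% and too few replicates reaching it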
PHOSPHO1 block = PHOSPHO1 (human) inhibition; recombinant PHOSPHO1, absorbance phosphatase assay; inhibition, % at 13.3 µM; 290,000 compounds, 1.1% hits; AID 1565; in the data active = inhibition above about 60%
Target sequence (Q8TCT1 whole entry, looked up): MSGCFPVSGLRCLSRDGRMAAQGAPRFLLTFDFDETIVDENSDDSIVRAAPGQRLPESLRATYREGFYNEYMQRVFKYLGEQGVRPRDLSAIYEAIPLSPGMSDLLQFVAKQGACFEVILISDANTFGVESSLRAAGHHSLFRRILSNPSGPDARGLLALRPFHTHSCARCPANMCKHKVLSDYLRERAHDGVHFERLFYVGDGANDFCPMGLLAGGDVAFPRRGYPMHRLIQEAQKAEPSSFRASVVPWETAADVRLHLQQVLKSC
HSF1 inhib = HSF1 inhibition; NIH3T3-HGL HSE-luciferase, MG132-induced, luminescence 8 h; active compounds read low; activity change, negative = inhibition, % at 7.5 µM (by protocol); 300,000 compounds, 0.77% hits; AID 2098;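 active = more than half of replicate wells show activity change below -50%, luminescence cut by over half; inconclusive = some wells, but at most half, below -50%; inactive = no replicate well below -50%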;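 also: luciferase reports HSF-1 transcriptional activity via heat shock element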
HCV core dimer = HCV core protein dimerization inhibition. TR-FRET GST/Flag-core106 dimerization, 1536-well. AID 1899. 300,000 compounds, 0.33% hits. inhibition, % at 5 µM;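 active = inhibition above the mean of all tested compounds plus 3 SD, set per screening campaign, cut at about 45% in these data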
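System: GST/Flag-tagged HCV core106 proteins. Incubation: compound-protein-antibody incubation 4 h at 22.5 °C. Technique: HTRF with 340 nm excitation, 617/671 nm emission. Medium: KF-containing HEPES buffer, pH 7.45, DTT, CHAPS, BSA. Read-out: inhibition (%) from 671 over 617 nm ratio. Also added: Eu(K)-anti-GST 90 ng/mL plus XL665-anti-Flag 1 µg/mL.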
ALR inh = human ALR oxidase inhibition via reduced H2O2; P55789; purified ALR, DTT oxidation, H2O2 HRP-luminol luminescence; inhibition, % (concentration not given with the values); 290,000 compounds, 3.8% hits; AID 485317;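 active = mean replicate inhibition above about 79%, with every replicate also reaching it, limit read from the data; inconclusive = only one of the two criteria met; inactive = mean below limit and not every replicate reaching it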
Target sequence (P55789 whole entry, looked up): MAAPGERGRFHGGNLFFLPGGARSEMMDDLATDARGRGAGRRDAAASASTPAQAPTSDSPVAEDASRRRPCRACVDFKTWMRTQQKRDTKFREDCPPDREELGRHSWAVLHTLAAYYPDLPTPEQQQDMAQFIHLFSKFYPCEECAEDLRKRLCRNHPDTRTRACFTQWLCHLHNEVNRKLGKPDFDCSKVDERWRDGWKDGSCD
AI-2 QS modul = Vibrio harveyi AI-2 quorum sensing modulation. Vibrio harveyi JMH597 AI-2 luminescence/OD600 ratio, 9 h; active compounds read low; strain lacks LuxN and CqsS sensors; 0 = neutral-control median. activity change, % at 7.5 µM. 300,000 compounds, 0.4% hits; in the data active = activity change below about -75%, passing the limit was not always enough; inconclusive = no clear call, values can overlap the other calls;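 also: luminescence divided by OD600 gain over 9 h not by final OD600 alone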
A number is an active result; i = inactive; ? = inconclusive; nt = not tested or not shown. A selection: hits, their analogues and other compounds. The true share with any hit is near 6.8%.

SMILES	HSF-1 act	PHOSPHO1 block	HSF1 inhib	HCV core dimer	ALR inh	AI-2 QS modul
CCOc1ccc(N2CC(C(=O)Nc3ccc(S(=O)(=O)NCC4CCCO4)cc3)CC2=O)cc1 (configuration not stated)	i	i	i	i	i	nt
Cc1ccc(N2C(=O)Nc3ccccc3S2(=O)=O)cc1Cl	i	i	i	i	i	i
CCN(Cc1ccccc1)C(=O)CCc1nc(CN2CCN(C(=O)c3ccc([N+](=O)[O-])cc3)CC2)no1	i	i	i	i	i	i
CCOC(=O)Nc1ccc2c(c1)N(C(=O)N(CC)CC)c1ccccc1CC2	i	i	i	i	i	i
CCOC(=O)c1nnn(CC(=O)NC(=O)Nc2ccccc2)c1C(=O)OCC	i	i	i	i	i	i
Cc1ccc(NC(=O)COC(=O)[C@H](C)N2C(=O)C3CC=CCC3C2=O)cc1S(=O)(=O)N(C)C (some centres not stated)	68	i	i	i	i	i
CN1CCN(C(=S)c2ccc(Br)cc2)CC1	i	61	i	i	nt	i
O=c1c(-c2ccc3c(c2)OCCO3)coc2cc(O)cc(O)c12	71.1	i	i	i	i	i
C/C(=N\NC(=O)CSc1nnc(C)s1)c1ccc(O)cc1	i	i	i	i	99	i
O=C(C1CCCN(S(=O)(=O)c2ccccc2[N+](=O)[O-])C1)N1CCN(c2ccccc2)CC1 (configuration not stated)	i	i	i	i	i	i
Cc1ccc2nc(-c3ccccc3)cn2c1	i	i	i	i	i	i
Cc1c(N=Cc2ccc[nH]2)c(=O)n(-c2ccccc2)n1C	i	i	i	i	97	i
Cc1ccc(/C=c2/sc3n(c2=O)CCCN=3)o1	i	i	i	i	nt	i
O=C(N/N=C/c1ccc(O)cc1)c1nc(-c2ccccc2)n(-c2ccccc2)n1	i	i	i	i	98	i
CCOc1cc(/C=C2/C(=O)ON=C2C)ccc1OCc1ccc(F)cc1	63	i	i	i	i	i
CC(=O)N/C(=C\c1ccccc1)C(=O)Nc1ccc(O)cc1	i	i	i	i	99.3	i
C[N+]1(CC(=O)OCCCc2ccccc2)CCOCC1	i	i	i	i	i	i
COc1ccc(CNC(=O)CN(C(=O)c2csnn2)c2ccc(F)cc2)cc1	i	i	i	i	i	nt
CCCCCc1cc(=O)oc2c(C(CCN(CC)CC)c3ccc(OC)cc3)c(OC)cc(OC)c12 (configuration not stated)	i	i	i	i	i	i
CN(C)CC(C)(C)CNS(=O)(=O)c1ccc(Cl)cc1	i	i	i	i	i	i
Cc1nn(-c2ccccc2)c(-c2ccccc2[N+](=O)[O-])c1C(=O)O	i	i	i	i	i	i
Cc1ccc(NC(=O)CSc2nccc(=O)[nH]2)c(S(=O)(=O)N2CCOCC2)c1	i	64	i	i	98	i
CC(=O)c1c(N2CCN(CCO)CC2)nc(=S)n(-c2ccccc2)c1C	i	i	-64	i	i	i
Cc1cc(Nc2ccccc2)n(CCOC(=O)COc2ccccc2)n1	i	i	i	i	98	i
O=c1[nH]c(SCc2ccc(Cl)cc2)nc2ccccc12	66	i	i	i	i	i
SMILES	HSF-1 act	PHOSPHO1 block	HSF1 inhib	HCV core dimer	ALR inh	AI-2 QS modul
COC(=O)/C(=C/c1cccnc1)NC(=O)c1ccccc1	92	i	i	i	i	i
CC1(C)OC(=O)C(=CNCC(O)c2ccccc2)C(=O)O1 (configuration not stated)	i	i	i	i	i	i
CCn1c(=S)[nH]c2sc3c(c2c1=O)CCCC3	i	i	i	i	i	i
COc1ccc(/C=N/NC(=O)c2ccc3c(c2)OCCO3)cc1[N+](=O)[O-]	i	i	-79.6	i	i	i
Nc1nnc(-c2cc3ccccc3oc2=O)s1	i	i	i	i	nt	i
Cc1cc(C)cc(NC(=O)CSCc2cc(=O)n3ccsc3n2)c1	i	i	i	i	i	i
O=C(NCCCO)c1ccc(CSc2nc3ccccc3c(=O)[nH]2)cc1	i	i	i	i	100	i
CCN(CC(=O)Nc1ccc(N2CCOCC2)cc1)C(=O)COc1ccccc1OC	i	i	i	i	91	i
COc1cc(NS(=O)(=O)c2ccc(NC(=S)NC(=O)/C=C/c3ccc(OC)c(OC)c3)cc2)ncn1	i	i	-55	i	i	i
Nc1ccc(C(=O)OCc2csc(-c3ccccc3)n2)cc1[N+](=O)[O-]	i	i	i	i	99	i
COc1ccc2nc(SCC(=O)NC3(C#N)CCCCC3)[nH]c2c1	i	nt	i	i	i	i
COC(=O)c1cc(NC(=S)N2CCN(C(=O)C3CCCO3)CC2)cc(C(=O)OC)c1 (configuration not stated)	i	i	i	i	i	i
CN(C)CCCSc1nc2ccccc2s1	i	i	i	i	99	i

Source: PubChem BioAssay
